Screening data from PubChem.
The list is not random: actives were taken first. Their share in the collection is about 2.6%.
UCH37 inh = human UCH37 deubiquitinating enzyme inhibition; Q9Y5K5; purified proteasome/UCH37, Ub-AMC cleavage fluorescence; inhibition, % (no concentration beside the values); actives 0.33% (n = 330,000); AID 588478;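 active = mean inhibition over replicate wells above about 20%, limit read from the data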;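 also: 0% = compound-free wells with enzyme and 100% = wells lacking proteasome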
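Assay system: Proteasome-bound UCH37. Buffer or medium: pH 7.4 Tris-HCl (50 mM) with ovalbumin, ATP-MgCl2, DTT. Incubation: 30 min preincubation with enzyme, 25 min cleavage at room temperature. Measured by: fluorescence, ex 355 nm, em 460 nm. Read-out basis: percent inhibition. Control set: wells without proteasome as full block, compound-free enzyme plus substrate as uninhibited.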
SENP8 block-1 = SENP8 protease inhibition | actives 1.2% (n = 330,000) | Q96LD8 | purified SENP8, Z-RLRGG-aminoluciferin cleavage, luminescence | inhibition, % at 10 µM; in the data active = inhibition above about 50%
SENP6 inh = SENP6 protease inhibition. Q9GZR1. Recombinant SENP6 catalytic domain, aminoluciferin luminescence. AID 2599. actives 1.8% (n = 330,000). inhibition, % at 10 µM;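 active = inhibition above about 50% at the single tested dose, limit read from the data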;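 also: plate controls were DMSO wells with enzyme for no effect and DMSO wells lacking enzyme for full effect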
Target sequence (Q9GZR1 628-1112 limits assumed): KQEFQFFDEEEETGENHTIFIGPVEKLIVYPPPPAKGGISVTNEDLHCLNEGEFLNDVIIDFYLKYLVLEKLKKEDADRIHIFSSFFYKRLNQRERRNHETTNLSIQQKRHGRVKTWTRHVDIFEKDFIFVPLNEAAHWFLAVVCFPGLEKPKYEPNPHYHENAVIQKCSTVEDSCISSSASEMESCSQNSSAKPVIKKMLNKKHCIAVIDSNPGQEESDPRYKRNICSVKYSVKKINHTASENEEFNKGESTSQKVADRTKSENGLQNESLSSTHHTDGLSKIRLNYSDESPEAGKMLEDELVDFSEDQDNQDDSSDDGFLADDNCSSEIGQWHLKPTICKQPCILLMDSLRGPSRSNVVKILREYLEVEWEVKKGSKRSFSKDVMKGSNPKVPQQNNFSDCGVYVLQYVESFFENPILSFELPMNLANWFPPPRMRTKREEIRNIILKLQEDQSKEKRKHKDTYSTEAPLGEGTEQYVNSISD
SENP1 FRET inh = SENP1 (human) catalytic domain inhibition; Q9P0U3; recombinant SENP1 catalytic domain, CyPet-SUMO1-YPet FRET cleavage; inhibition, % at 10 µM; actives 0.21% (n = 360,000);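 active = inhibition at least 30% at 10 µM, raw YFP signal under a set limit, fluorescence ratio 0.5 to 1.5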;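 also: 0% = enzyme with DMSO and 100% = no enzyme wells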
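Assay system: hSENP1 catalytic domain, recombinant. Amount: SENP1 enzyme, 20 pM final. Schedule: 50 min reaction, RT, dark. Technique: FRET, CFP and YFP emission. Control set: no-enzyme wells low, DMSO-plus-enzyme wells high control.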
SENP8 block-2 = blocks human SENP8 cleavage of Nedd8 substrate; Q96LD8; recombinant SENP8, Nedd8 substrate fluorescence; inhibition, % at 20 µM; actives 0.64% (n = 360,000); in the data active = inhibition mostly above about 40%, no sharp cut-off; inactive = mostly below about 27%
SENP7 inh = SENP7 protease inhibition; Q9BQF6; recombinant SENP7, Z-RLRGG-aminoluciferin luminescence, 40 min; inhibition, % at 5 µM; actives 1.5% (n = 330,000); AID 434973;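 active = inhibition above about 50% at the single test dose, limit read from the data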;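 also: plate controls were DMSO with enzyme for no effect and no enzyme buffer wells for full effect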
SENP8 inh conf = SENP8 (human) inhibition, single concentration confirmation. shares compounds with SENP8 block-2. purified SENP8, Nedd8-AMC/pro-Nedd8 cleavage fluorescence, 30 min. actives 15% (n = 1,400). AID 624319. inhibition, % at 25 µM; in the data active = inhibition mostly above about 39%, no sharp cut-off; inactive = mostly below about 34%
The depositor's hits bear a star.

For COc1cc2c(C#N)c(N3CCN(c4ccccc4OC)CC3)nc(N)c2c(N)n1 the results were UCH37 inh -27, SENP8 block-1 0, SENP6 inh 16, SENP1 FRET inh -32, SENP8 block-2 -402 and SENP7 inh 12.
Screening Cc1cc(C)c(NC(=O)COC(=O)c2ccc([N+](=O)[O-])s2)c(C)c1 returned UCH37 inh 4, SENP8 block-1 -15, SENP6 inh 15, SENP1 FRET inh 0, SENP8 block-2 28 and SENP7 inh 24.
`CC1=NCCN1CCNC(=O)Nc1ccc(F)cc1` gave SENP8 block-1 9, SENP6 inh -4, SENP1 FRET inh -2, SENP8 block-2 41*, SENP7 inh -5 and SENP8 inh conf -1.
Screening Cc1cc(NS(=O)(=O)c2ccc3c(c2)OCCO3)no1 returned UCH37 inh 2, SENP8 block-1 -3, SENP6 inh -10, SENP1 FRET inh 2, SENP8 block-2 42*, SENP7 inh 1 and SENP8 inh conf 23.
Screening CCn1cc(/C=C/C(=O)Nc2ccn(Cc3c(F)c(F)cc(F)c3F)n2)cn1 returned UCH37 inh 5, SENP8 block-1 13, SENP6 inh 7, SENP1 FRET inh 1, SENP8 block-2 29*, SENP7 inh 1 and SENP8 inh conf 66*.
Screening Cc1ccc(C=NNC(=O)Cc2cccn2C)o1 returned UCH37 inh 4.
For O=C1/C(=C/c2cccnc2)SC(=S)N1Nc1ccccc1 the results were UCH37 inh 0, SENP8 block-1 3, SENP6 inh 6, SENP1 FRET inh 2, SENP8 block-2 11 and SENP7 inh 10.
NC(=O)c1ccc(N=C2C(=O)Nc3ccc([N+](=O)[O-])cc32)cc1 was read as UCH37 inh 84*, SENP8 block-1 7, SENP6 inh 33, SENP1 FRET inh 4, SENP8 block-2 86*, SENP7 inh -3 and SENP8 inh conf 100*.
`COc1ccc(-c2nc(-c3ccccc3OC)no2)cc1OC` gave UCH37 inh 5, SENP8 block-1 7, SENP6 inh 33, SENP1 FRET inh 3, SENP8 block-2 40*, SENP7 inh 9 and SENP8 inh conf 29.
`COc1cccc(C=NNC(=O)CN2C(=O)NC3NC(=O)NC32)c1` (stereo not drawn) gave UCH37 inh 4.
`CCCNCc1nnc(-c2ccccc2Cl)o1` gave UCH37 inh -1, SENP8 block-1 -4, SENP6 inh -17, SENP1 FRET inh -1, SENP8 block-2 8 and SENP7 inh -5.
CC(C)[C@@H](C(=O)NC1CC1)N1C(=O)N2CCc3c([nH]c4ccccc34)[C@@]2(C)C1=O was read as UCH37 inh 4, SENP8 block-1 1, SENP6 inh 0, SENP1 FRET inh -2, SENP8 block-2 51*, SENP7 inh -2 and SENP8 inh conf 7.
CC(CC(=O)Nc1ccc(N(C)C)cc1)=NNC(=O)c1ccc(Cl)cc1Cl was read as UCH37 inh 3.
O=C(Nc1ccc(N2CCN(C(=O)c3ccccc3)CC2)cc1)c1ccc([N+](=O)[O-])o1 was read as UCH37 inh 7, SENP1 FRET inh 1, SENP8 block-2 51* and SENP8 inh conf 31.
`CC(=O)c1sc(NC(=O)c2cccnc2Cl)nc1C` gave SENP8 block-1 -5, SENP6 inh -11, SENP1 FRET inh 2, SENP8 block-2 12 and SENP7 inh 3.
For O=[N+]([O-])c1ccccc1NC1CCN(Cc2ccccc2)CC1 the results were UCH37 inh 5, SENP8 block-1 1, SENP6 inh -16, SENP1 FRET inh 1, SENP8 block-2 44*, SENP7 inh 11 and SENP8 inh conf 20.
Screening CCN(CC)c1ccc(/C=C(/C#N)C(=O)NCc2ccccc2)o1 returned UCH37 inh 8, SENP8 block-1 -1, SENP6 inh -9, SENP1 FRET inh -26, SENP8 block-2 24 and SENP7 inh 0.
For Cc1ccc(C)c(S(=O)(=O)NN=Cc2cccnc2)c1 the results were UCH37 inh 5.
Screening CC(C)[C@@H](C(=O)N[C@@H](CCc1ccc(O)cc1)C(=O)O)N(C)C(=O)[C@H](CO)NC(=O)[C@@H](O)[C@H](N)CCCCCCCCl returned SENP1 FRET inh 4, SENP8 block-2 55* and SENP8 inh conf 17.
`NNc1nnc2c3cc(F)ccc3n(CCc3ccccc3)c2n1` gave UCH37 inh 5, SENP8 block-1 5, SENP6 inh 17, SENP1 FRET inh 0, SENP8 block-2 52*, SENP7 inh -1 and SENP8 inh conf 39.
O=C(NCCC(=O)N1CCc2ccccc21)c1ccco1 was read as UCH37 inh 4, SENP8 block-1 4, SENP6 inh 16, SENP1 FRET inh 1, SENP8 block-2 19 and SENP7 inh 6.
`CCOC(=O)C1C(=O)CC(C)(O)C(C(=O)OCC)C1c1ccc([N+](=O)[O-])cc1` (stereo not drawn) gave UCH37 inh 2, SENP8 block-1 -1, SENP6 inh -9, SENP1 FRET inh 5, SENP8 block-2 46*, SENP7 inh 0 and SENP8 inh conf 27.
For COc1ccc([N+](=O)[O-])cc1NC(=S)NC(=O)C(C)(C)C the results were UCH37 inh 3, SENP8 block-1 2, SENP6 inh -1, SENP1 FRET inh -2, SENP8 block-2 40*, SENP7 inh 2 and SENP8 inh conf 27.
For O=C(COc1ccc(C=NNC(=O)CSCc2ccc([N+](=O)[O-])cc2)cc1)NCc1ccco1 the results were UCH37 inh 4.
`COC(=O)CCC(C)=NNc1ccc([N+](=O)[O-])cc1[N+](=O)[O-]` gave UCH37 inh 8.
Screening Nc1nc2cc(Br)ccc2o1 returned UCH37 inh 2, SENP1 FRET inh 0 and SENP8 block-2 9.
Screening CCOC(=O)c1ccc(NC(=O)CN2CCc3ccccc3C2)cc1 returned UCH37 inh 4, SENP8 block-1 -4, SENP6 inh 11, SENP1 FRET inh -4, SENP8 block-2 49*, SENP7 inh -4 and SENP8 inh conf 47*.
For CC1CC(=O)Nc2cc([N+](=O)[O-])ccc2N1 (stereo not drawn) the results were UCH37 inh 7, SENP8 block-1 1, SENP6 inh -8, SENP1 FRET inh 2, SENP8 block-2 44*, SENP7 inh 3 and SENP8 inh conf 30.
Screening O=C(Nc1ccc(N2CCCC2)cc1)c1ccc([N+](=O)[O-])cc1Cl returned UCH37 inh 4, SENP8 block-1 -4, SENP6 inh -15, SENP1 FRET inh 4, SENP8 block-2 43*, SENP7 inh -7 and SENP8 inh conf 16.
